# Measurements taken from ChEMBL document CHEMBL3992526, “Antagonizing NOD2 Signaling with Conjugates of Paclitaxel and Muramyl Dipeptide Derivatives Sensitizes Paclitaxel Therapy and Significantly Prevents Tumor Metastasis” (J Med Chem, 2017).
# The source made the active and inactive calls. The rule behind the calls is not given here.
# What was measured:
# [1] = biological target: T1, Nucleotide-binding oligomerization domain-containing protein 2 (Homo sapiens, UniProt Q9HC29); experiment: Inhibition of MDP-induced human NOD2 signaling expressed in HEK-Blue cells preincubated for 3 hrs followed by MDP-stimulation for 20 hrs by spectrophotometry based SEAP reporter gene assay; format: cell-based
# T1 sequence (Q9HC29 whole entry, the tested form may be a part): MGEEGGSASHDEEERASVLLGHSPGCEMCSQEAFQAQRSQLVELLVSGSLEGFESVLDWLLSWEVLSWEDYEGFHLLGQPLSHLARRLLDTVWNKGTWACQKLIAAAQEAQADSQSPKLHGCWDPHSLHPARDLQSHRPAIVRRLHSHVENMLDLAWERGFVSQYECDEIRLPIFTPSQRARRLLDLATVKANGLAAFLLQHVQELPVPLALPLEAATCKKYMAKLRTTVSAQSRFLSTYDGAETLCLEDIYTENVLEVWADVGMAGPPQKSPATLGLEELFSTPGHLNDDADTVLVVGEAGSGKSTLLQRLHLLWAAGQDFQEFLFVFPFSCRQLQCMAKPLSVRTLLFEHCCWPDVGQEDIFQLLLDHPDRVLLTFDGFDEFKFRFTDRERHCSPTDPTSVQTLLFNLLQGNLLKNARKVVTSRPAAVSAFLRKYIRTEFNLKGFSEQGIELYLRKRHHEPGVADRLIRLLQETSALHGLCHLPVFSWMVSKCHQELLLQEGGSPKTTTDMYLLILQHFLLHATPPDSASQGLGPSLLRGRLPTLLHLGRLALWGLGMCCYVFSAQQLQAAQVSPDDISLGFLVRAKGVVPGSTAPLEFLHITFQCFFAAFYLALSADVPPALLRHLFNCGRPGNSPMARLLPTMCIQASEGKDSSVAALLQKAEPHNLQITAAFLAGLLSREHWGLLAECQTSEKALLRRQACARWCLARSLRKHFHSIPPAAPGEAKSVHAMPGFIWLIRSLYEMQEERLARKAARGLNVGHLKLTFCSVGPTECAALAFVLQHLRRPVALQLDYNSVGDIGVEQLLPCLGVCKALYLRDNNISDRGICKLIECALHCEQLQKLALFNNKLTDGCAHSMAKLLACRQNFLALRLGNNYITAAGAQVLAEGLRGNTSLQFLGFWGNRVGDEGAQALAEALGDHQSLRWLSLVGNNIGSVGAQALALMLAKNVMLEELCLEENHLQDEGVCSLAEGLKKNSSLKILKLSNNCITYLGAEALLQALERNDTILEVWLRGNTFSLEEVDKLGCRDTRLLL
# [2] = test system: Lewis lung carcinoma cell line; experiment: Antitumor activity against mouse LLC cells implanted in iv dosed C57BL/6N mouse assessed as tumor growth inhibition; format: functional, organism-based
# [3] = biological target: T1, Nucleotide-binding oligomerization domain-containing protein 2; experiment: Activation of human NOD2 signaling expressed in HEK-Blue cells incubated for 3 hrs by spectrophotometry based SEAP reporter gene assay; format: cell-based
# [4] = Cytotoxicity against HEK-Blue cells expressing human NOD2 assessed as reduction in cell growth at 1.5625 to 50000 nM preincubated for 3 hrs followed by MDP-stimulation for 20 hrs by SRB assay; format: cell-based; conditions: 50 µM
# [5] = Cytotoxicity against HEK-Blue cells expressing human NOD2 assessed as reduction in cell growth at 1.5625 to 50000 nM incubated for 3 hrs by SRB assay; format: cell-based; conditions: 50 µM
# [6] = Cmax in tumor of LLC tumor bearing C57BL/6N mouse at 18 mg/kg, iv by LC-MS/MS analysis; format: ADME, organism-based, Neoplasm; set-up: dose 18 mg/kg, route intravenous; conditions: in vivo
# Summary of the method: (§1)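 Tumour-tissue pharmacokinetics in LLC tumour-bearing mice after a single iv injection of PTX at 18 mg/kg, equimolar to the conjugate at 30 mg/kg. Analyte concentrations were measured in tumour tissue over time (n=5 mice). Tmax is given in h and Cmax in nmol/g.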
# [7] = AUC (0 to t) in tumor of LLC tumor bearing C57BL/6N mouse at 18 mg/kg, iv up to 24 hrs by LC-MS/MS analysis; format: ADME, organism-based, Neoplasm; conditions: in vivo; summary of the method: as §1
# [8] = Tmax in tumor of LLC tumor bearing C57BL/6N mouse at 18 mg/kg, iv by LC-MS/MS analysis; format: ADME, organism-based, Neoplasm
# Summary of the method: (§2)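 Mice bearing LLC tumors were given a single iv injection at equimolar doses: the conjugate at 30 mg/kg or paclitaxel at 18 mg/kg. Tumor tissue was sampled over time. Intact conjugate, released paclitaxel and MDA-linker were quantified in tumor tissue (nmol/g). Tmax and Cmax were taken from tumor concentration profiles, n=5 per group.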
# [9] = Drug level in tumor of LLC tumor bearing C57BL/6N mouse treated with MTC-220 at 30 mg/kg, iv up to 24 hrs by LC-MS/MS analysis relative to paclitaxel alone; format: ADME, organism-based, Neoplasm; conditions: in vivo; summary of the method: as §2
# [10] = AUC (0 to t) in tumor of LLC tumor bearing C57BL/6N mouse assessed as MDA-linker level at 30 mg/kg, iv up to 24 hrs by LC-MS/MS analysis; format: ADME, organism-based, Neoplasm; conditions: in vivo
# Summary of the method: (§3)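 LLC tumor-bearing mice received a single iv injection at 30 mg/kg; tumor tissue was sampled over time and assayed for intact conjugate and its metabolites PTX and MDA-linker. Tmax in h and Cmax in nmol/g tumor were reported, n=5 mice.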
# [11] = AUC (0 to t) in tumor of LLC tumor bearing C57BL/6N mouse assessed as paclitaxel level at 30 mg/kg, iv up to 24 hrs by LC-MS/MS analysis; format: ADME, organism-based, Neoplasm; conditions: in vivo; summary of the method: as §3
# [12] = Cmax in tumor of LLC tumor bearing C57BL/6N mouse assessed as MDA-linker level at 30 mg/kg, iv by LC-MS/MS analysis; format: ADME, organism-based, Neoplasm; set-up: dose 30 mg/kg, route intravenous; conditions: in vivo; summary of the method: as §3
# [13] = Tmax in tumor of LLC tumor bearing C57BL/6N mouse assessed as paclitaxel level at 30 mg/kg, iv by LC-MS/MS analysis; format: ADME, organism-based, Neoplasm; conditions: in vivo; summary of the method: as §3
# [14] = AUC (0 to t) in tumor of LLC tumor bearing C57BL/6N mouse at 30 mg/kg, iv up to 24 hrs by LC-MS/MS analysis; format: ADME, organism-based, Neoplasm; conditions: in vivo; summary of the method: as §3
# [15] = Cmax in tumor of LLC tumor bearing C57BL/6N mouse assessed as paclitaxel level at 30 mg/kg, iv by LC-MS/MS analysis; format: ADME, organism-based, Neoplasm; set-up: dose 30 mg/kg, route intravenous; conditions: in vivo; summary of the method: as §3
# [16] = Cmax in tumor of LLC tumor bearing C57BL/6N mouse at 30 mg/kg, iv by LC-MS/MS analysis; format: ADME, organism-based, Neoplasm; set-up: dose 30 mg/kg, route intravenous; conditions: in vivo; summary of the method: as §3
# [17] = Tmax in tumor of LLC tumor bearing C57BL/6N mouse assessed as MDA-linker level at 30 mg/kg, iv by LC-MS/MS analysis; format: ADME, organism-based, Neoplasm; conditions: in vivo; summary of the method: as §3
# [18] = Cytotoxicity against HEK-Blue cells expressing human NOD2 assessed as reduction in cell growth at 0.3125 to 10000 nM incubated for 3 hrs by SRB assay; format: cell-based; conditions: 10 µM
# [19] = biological target: T1, Nucleotide-binding oligomerization domain-containing protein 2; experiment: Inhibition of MDP-stimulated human NOD2 activation expressed in HEK-Blue cells assessed as reduction in NOD2-mediated NF-kB signaling by measuring decrease in IkBalpha level preincubated for 1 hr followed by MDP-stimulation for 1 hr by Western blot method; format: cell-based
# [20] = biological target: T1, Nucleotide-binding oligomerization domain-containing protein 2; experiment: Inhibition of MDP-stimulated human NOD2 activation expressed in HEK-Blue cells assessed as reduction in NOD2-mediated MAPK signaling by measuring decrease in phosphorylated p38 level preincubated for 1 hr followed by MDP-stimulation for 1 hr by Western blot method; format: cell-based
# [21] = Cytotoxicity against HEK-Blue cells expressing human NOD2 assessed as reduction in cell growth at 0.3125 to 10000 nM preincubated for 3 hrs followed by MDP-stimulation for 20 hrs by SRB assay; format: cell-based; conditions: 10 µM
# [22] = test system: Lewis lung carcinoma cell line; experiment: Potentiation of paclitaxel-induced antitumor activity against mouse LLC cells implanted in C57BL/6N mouse assessed as inhibition of lung tumor metastasis at 30 mg/kg, iv administered once in every two days and paclitaxel treatment once in every four days measured 4 weeks after implantation relative to control; format: functional
# [23] = biological target: T1, Nucleotide-binding oligomerization domain-containing protein 2; experiment: Inhibition of His-tagged and FLAG-tagged NOD2 (unknown origin) self-oligomerization expressed in HEK293T cells at 10 uM preincubated for 1 hr followed by MDP stimulation for 15 mins by co-immunoprecipitation assay; format: cell-based
# [24] = biological target: T1, Nucleotide-binding oligomerization domain-containing protein 2; experiment: Inhibition of MDP-stimulated NOD2 activation in human PBMC derived macrophages assessed as reduction in NOD2-mediated MAPK signaling by measuring decrease in phosphorylated JNK level preincubated for 1 hr followed by MDP-stimulation for 1 hr by Western blot method
# [25] = test system: Lewis lung carcinoma cell line; experiment: Antitumor activity against mouse LLC cells implanted in C57BL/6N mouse assessed as inhibition of lung tumor metastasis at 30 mg/kg, iv administered once in every two days measured 4 weeks after implantation; format: functional, organism-based
# [26] = biological target: T1, Nucleotide-binding oligomerization domain-containing protein 2; experiment: Inhibition of MDP-stimulated human NOD2 activation expressed in HEK-Blue cells assessed as reduction in NOD2-mediated NF-kB signaling by measuring decrease in phosphorylated RIP2 level preincubated for 1 hr followed by MDP-stimulation for 1 hr by Western blot method; format: cell-based
# [27] = biological target: Receptor-interacting serine/threonine-protein kinase 2 (Homo sapiens) (UniProt O43353); experiment: Inhibition of recombinant human N-terminal GST-tagged RIP2 (1 to 299 residues) expressed in baculovirus infected Sf9 cells at 10 uM using MBP as substrate incubated for 60 mins in presence of ATP by ADP-Glo assay
# Chain of Receptor-interacting serine/threonine-protein kinase 2 (Homo sapiens) (O43353 whole entry, the tested form may be a part): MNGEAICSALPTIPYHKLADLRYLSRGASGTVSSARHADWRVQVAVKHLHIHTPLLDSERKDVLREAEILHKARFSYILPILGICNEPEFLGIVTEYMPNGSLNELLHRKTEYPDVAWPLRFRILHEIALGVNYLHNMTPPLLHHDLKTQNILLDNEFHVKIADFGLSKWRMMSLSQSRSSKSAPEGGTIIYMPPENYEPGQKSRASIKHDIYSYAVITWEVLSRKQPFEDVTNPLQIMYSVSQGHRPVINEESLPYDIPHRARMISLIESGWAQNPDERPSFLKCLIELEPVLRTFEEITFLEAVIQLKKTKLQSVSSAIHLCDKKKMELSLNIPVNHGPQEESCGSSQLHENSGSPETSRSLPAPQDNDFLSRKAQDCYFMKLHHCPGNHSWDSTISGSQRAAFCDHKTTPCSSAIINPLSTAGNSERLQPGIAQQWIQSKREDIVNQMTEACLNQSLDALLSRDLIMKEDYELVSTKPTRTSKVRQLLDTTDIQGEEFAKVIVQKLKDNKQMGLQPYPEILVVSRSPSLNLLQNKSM
# [28] = test system: Lewis lung carcinoma cell line; experiment: Antitumor activity against mouse LLC cells implanted in C57BL/6N mouse assessed as reduction in tumor weight at 30 mg/kg, iv administered once in every two days measured 4 weeks after implantation; format: functional, organism-based
# [29] = biological target: T1, Nucleotide-binding oligomerization domain-containing protein 2; experiment: Inhibition of MDP-stimulated NOD2 activation in human PBMC derived macrophages assessed as reduction in NOD2-mediated NF-kB signaling by measuring decrease in IkBalpha level preincubated for 1 hr followed by MDP-stimulation for 1 hr by Western blot method
# [30] = biological target: T1, Nucleotide-binding oligomerization domain-containing protein 2; experiment: Inhibition of MDP-stimulated human NOD2 activation expressed in HEK-Blue cells assessed as reduction in NOD2-mediated MAPK signaling by measuring decrease in phosphorylated JNK level preincubated for 1 hr followed by MDP-stimulation for 1 hr by Western blot method; format: cell-based
# [31] = biological target: T1, Nucleotide-binding oligomerization domain-containing protein 2; experiment: Inhibition of NOD2 signaling in human PBMC derived macrophages assessed as inhibition of MDP-induced IL-6 mRNA expression at 1 to 10 uM preincubated for 1 hr followed by MDP-stimulation for 90 mins by RT-PCR method
# [32] = test system: Lewis lung carcinoma cell line; experiment: Potentiation of paclitaxel-induced antitumor activity against mouse LLC cells implanted in C57BL/6N mouse assessed as reduction in tumor weight at 30 mg/kg, iv administered once in every two days and paclitaxel treatment once in every four days measured 4 weeks after implantation; format: functional, organism-based
# [33] = biological target: T1, Nucleotide-binding oligomerization domain-containing protein 2; experiment: Inhibition of MDP-induced human NOD2 signaling expressed in HEK-Blue cells at 10 uM preincubated for 3 hrs followed by MDP-stimulation for 20 hrs by spectrophotometry based SEAP reporter gene assay relative to control; format: cell-based
# [34] = biological target: T1, Nucleotide-binding oligomerization domain-containing protein 2; experiment: Inhibition of MDP-stimulated NOD2 activation in human PBMC derived macrophages assessed as reduction in NOD2-mediated MAPK signaling by measuring decrease in phosphorylated ERK1/2 level preincubated for 1 hr followed by MDP-stimulation for 1 hr by Western blot method
# [35] = biological target: T1, Nucleotide-binding oligomerization domain-containing protein 2; experiment: Inhibition of MDP-stimulated NOD2 activation in human PBMC derived macrophages assessed as reduction in NOD2-mediated NF-kB signaling by measuring decrease in phosphorylated RIP2 level preincubated for 1 hr followed by MDP-stimulation for 1 hr by Western blot method
# [36] = biological target: T1, Nucleotide-binding oligomerization domain-containing protein 2; experiment: Inhibition of MDP-stimulated NOD2 activation in human PBMC derived macrophages assessed as reduction in NOD2-mediated MAPK signaling by measuring decrease in phosphorylated p38 level preincubated for 1 hr followed by MDP-stimulation for 1 hr by Western blot method
# [37] = biological target: T1, Nucleotide-binding oligomerization domain-containing protein 2; experiment: Inhibition of MDP-stimulated human NOD2 activation expressed in HEK-Blue cells assessed as reduction in NOD2-mediated MAPK signaling by measuring decrease in phosphorylated ERK1/2 level preincubated for 1 hr followed by MDP-stimulation for 1 hr by Western blot method; format: cell-based
smiles,measurement,setting,value
C[C@H](NC(=O)/C=C/c1ccc(Cl)cc1)C(=O)N[C@H](CCC(=O)N[C@@H](CCCCNC(=O)CCC(=O)O)C(N)=O)C(N)=O,inhibition activity call (active/not active),[1],inactive
same,TGI,[2],inactive
same,Activity,[3],inactive
same,Activity,[4],Non-Toxic
same,Activity,[5],Non-Toxic
CC(=O)O[C@H]1C(=O)[C@@]2(C)[C@H]([C@H](OC(=O)c3ccccc3)[C@]3(O)C[C@H](OC(=O)[C@H](O)[C@@H](NC(=O)c4ccccc4)c4ccccc4)C(C)=C1C3(C)C)[C@]1(OC(C)=O)CO[C@@H]1C[C@@H]2O [PACLITAXEL],Cmax,[6],4.85 nmol/g
same,AUCt,[7],46.62 nmol·h/g
same,Tmax,[8],1.05 h
same,IC50,[1],7.94 µM
same,fold change (FC),[9],2
CC(=O)O[C@@]12CO[C@@H]1C[C@H](O)[C@@]1(C)C(=O)[C@H](O)C3=C(C)[C@@H](OC(=O)[C@H](O)[C@@H](NC(=O)OC(C)(C)C)c4ccccc4)C[C@@](O)([C@@H](OC(=O)c4ccccc4)[C@H]21)C3(C)C [DOCETAXEL ANHYDROUS],IC50,[1],5.01 µM
CC(=O)O[C@H]1C(=O)[C@@]2(C)[C@H]([C@H](OC(=O)c3ccccc3)[C@]3(O)C[C@H](OC(=O)[C@H](OC(=O)CCC(=O)NCCCC[C@H](NC(=O)CC[C@@H](NC(=O)[C@H](C)NC(=O)/C=C/c4ccc(Cl)cc4)C(N)=O)C(N)=O)[C@@H](NC(=O)c4ccccc4)c4ccccc4)C(C)=C1C3(C)C)[C@]1(OC(C)=O)CO[C@@H]1C[C@@H]2O,AUCt,[10],16.27 nmol·h/g
same,AUCt,[11],89.63 nmol·h/g
same,Cmax,[12],1.01 nmol/g
same,Tmax,[13],12 h
same,AUCt,[14],211.02 nmol·h/g
same,Cmax,[15],5.83 nmol/g
same,Cmax,[16],15.39 nmol/g
same,Tmax,[17],10.4 h
CC(=O)O[C@H]1C(=O)[C@@]2(C)[C@H]([C@H](OC(=O)c3ccccc3)[C@]3(O)C[C@H](OC(=O)[C@H](OCCC(=O)NCCCC[C@H](NC(=O)CC[C@@H](NC(=O)[C@H](C)NC(=O)/C=C/c4ccc(Cl)cc4)C(N)=O)C(N)=O)[C@@H](NC(=O)c4ccccc4)c4ccccc4)C(C)=C1C3(C)C)[C@]1(OC(C)=O)CO[C@@H]1C[C@@H]2O,Activity,[18],Non-Toxic
same,inhibition,[19],Dose-dependent effect
same,inhibition,[20],Dose-dependent effect
same,Activity,[21],Non-Toxic
same,fold change (FC),[22],2
same,inhibition,[23],Active
same,inhibition,[24],Dose-dependent effect
same,inhibition,[25],inactive
same,inhibition,[26],Dose-dependent effect
same,inhibition,[27],inactive
same,TGI,[28],inactive
same,inhibition,[29],Dose-dependent effect
same,inhibition activity call (active/not active),[1],Active
same,inhibition,[30],Dose-dependent effect
same,inhibition,[31],Active
same,TGI,[32],Active
same,inhibition,[33],50%
same,inhibition,[34],Dose-dependent effect
same,inhibition,[35],Dose-dependent effect
same,inhibition,[36],Dose-dependent effect
same,inhibition,[37],Dose-dependent effect
